Measured values from ChEMBL document CHEMBL3992547, “Antimicrobial activity of rhodanine-3-acetic acid derivatives” (Bioorg Med Chem, 2017).
Values after ≈ are worked out from the molar mass of the structure shown. Active and inactive are the calls of the source. No cut-off for these calls is given here.

Experiments:
Mycobacterium kansasii [1] = experiment: Antimycobacterial activity against Mycobacterium kansasii isolate 6509/96 after 21 days by micromethod; format: functional; conditions: isolate 6509/96, 504 h
Staphylococcus aureus [2] = experiment: Antibacterial activity against Staphylococcus aureus CCM 4516/08 incubated for 24 hrs under dark condition by microdilution broth assay; format: functional; conditions: CCM 4516/08, 24 h
Method in brief: (§1)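 Broth microdilution per M07-A07, modified, in Mueller-Hinton broth adjusted to pH 7.4 (±0.2). Inoculum is prepared in sterile water to McFarland 0.5 (1.5 × 10⁸ CFU/mL). Plates are incubated in the dark at 35 °C in humid air. MIC is read after 24 and 48 h as at least 95% growth reduction versus control (IC₉₅).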

Mycobacterium kansasii [3] = experiment: Antimycobacterial activity against Mycobacterium kansasii isolate 6509/96 after 14 days by micromethod; format: functional; conditions: isolate 6509/96, 336 h
[4] = system: Staphylococcus epidermidis; experiment: Antibacterial activity against Staphylococcus epidermidis H 6966/08 incubated for 48 hrs under dark condition by microdilution broth assay; format: functional; conditions: H 6966/08, 48 h; method in brief: as §1
Mycobacterium kansasii [5] = experiment: Antimycobacterial activity against Mycobacterium kansasii isolate 6509/96 after 7 days by micromethod; format: functional; conditions: isolate 6509/96, 168 h
Mycobacterium avium [6] = experiment: Antimycobacterial activity against Mycobacterium avium 330/88 measured after 21 days by micromethod; format: functional; conditions: 330/88, 504 h
[7] = system: Mycobacterium tuberculosis; experiment: Antimycobacterial activity against Mycobacterium tuberculosis H37Rv 331/88 measured after 21 days by micromethod; format: functional; conditions: H37Rv 331/88, 504 h
Enterococcus [8] = experiment: Antibacterial activity against Enterococcus sp. J 14365/08 incubated for 24 hrs under dark condition by microdilution broth assay; conditions: J 14365/08, 24 h
Mycobacterium kansasii [9] = experiment: Antimycobacterial activity against Mycobacterium kansasii isolate 235/80 after 14 days by micromethod; format: functional; conditions: isolate 235/80, 336 h
Escherichia coli [10] = experiment: Antibacterial activity against Escherichia coli CCM 4517 incubated for 24 hrs under dark condition by microdilution broth assay; format: functional; conditions: CCM 4517, 24 h; method in brief: as §1
[11] = Solubility of the compound in Sula's semisynthetic medium up to 1 mM; format: physicochemical
Mycobacterium kansasii [12] = experiment: Antimycobacterial activity against Mycobacterium kansasii isolate 235/80 after 21 days by micromethod; format: functional; conditions: isolate 235/80, 504 h
Staphylococcus aureus [13] = experiment: Antibacterial activity against Staphylococcus aureus CCM 4516/08 incubated for 48 hrs under dark condition by microdilution broth assay; format: functional; conditions: CCM 4516/08, 48 h; method in brief: as §1
[14] = system: Mycobacterium tuberculosis; experiment: Antimycobacterial activity against Mycobacterium tuberculosis H37Rv 331/88 measured after 14 days by micromethod; format: functional; conditions: H37Rv 331/88, 336 h
Staphylococcus aureus [15] = experiment: Antibacterial activity against methicillin-resistant Staphylococcus aureus H 5996/08 incubated for 48 hrs under dark condition by microdilution broth assay; format: functional; conditions: H 5996/08, 48 h
Method in brief: (§2)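 Microdilution broth method modified per M07-A07, in Mueller-Hinton broth adjusted to pH 7.4 (±0.2). Inoculum made in sterile water to 0.5 McFarland (1.5 × 10⁸ CFU/mL). Plates incubated in the dark at 35 °C in a humid atmosphere, with reads at 24 and 48 h. MIC taken as at least 95% growth reduction (IC₉₅) versus control.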

Lichtheimia corymbifera = experiment: Antifungal activity against Absidia corymbifera 272 after 24 to 48 hrs hrs by microdilution broth assay; format: functional
Method in brief: (§3)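 Broth microdilution per CLSI M27-A3 and M38-A2 in RPMI 1640 with glutamine, buffered to pH 7.0 with MOPS. Compounds are diluted in DMSO. Final inoculum is 5 × 10³ CFU/mL for yeasts and 0.5–5 × 10⁴ CFU/mL for moulds. Plates are incubated in the dark at 35 °C in humid air and read visually and/or at 540 nm after 24 and 48 h. MIC is ≥80% growth reduction (IC₈₀) for yeasts and ≥50% (IC₅₀) for filamentous fungi.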

Enterococcus [16] = experiment: Antibacterial activity against Enterococcus sp. J 14365/08 incubated for 48 hrs under dark condition by microdilution broth assay; conditions: J 14365/08, 48 h
Mycobacterium kansasii [17] = experiment: Antimycobacterial activity against Mycobacterium kansasii isolate 235/80 after 7 days by micromethod; format: functional; conditions: isolate 235/80, 168 h
Escherichia coli [18] = experiment: Antibacterial activity against Escherichia coli CCM 4517 incubated for 48 hrs under dark condition by microdilution broth assay; format: functional; conditions: CCM 4517, 48 h; method in brief: as §1
Pichia kudriavzevii = experiment: Antifungal activity against Candida krusei E28 after 24 to 48 hrs hrs by microdilution broth assay; format: functional; method in brief: as §3
Klebsiella pneumoniae [19] = experiment: Antibacterial activity against ESBL positive Klebsiella pneumoniae J 14368/08 up to 500 uM incubated for 24 to 48 hrs under dark condition by microdilution broth assay; format: functional; method in brief: as §1
Staphylococcus aureus [20] = experiment: Antibacterial activity against methicillin-resistant Staphylococcus aureus H 5996/08 incubated for 24 hrs under dark condition by microdilution broth assay; format: functional; conditions: H 5996/08, 24 h; method in brief: as §2
Pseudomonas aeruginosa = experiment: Antibacterial activity against Pseudomonas aeruginosa CCM 1961 up to 500 uM incubated for 24 to 48 hrs under dark condition by microdilution broth assay; format: functional; method in brief: as §1
Mycobacterium avium [21] = experiment: Antimycobacterial activity against Mycobacterium avium 330/88 measured after 14 days by micromethod; format: functional; conditions: 330/88, 336 h
[22] = system: Staphylococcus epidermidis; experiment: Antibacterial activity against Staphylococcus epidermidis H 6966/08 incubated for 24 hrs under dark condition by microdilution broth assay; format: functional; conditions: H 6966/08, 24 h; method in brief: as §1
Klebsiella pneumoniae [23] = experiment: Antibacterial activity against Klebsiella pneumoniae D 11750/08 up to 500 uM incubated for 24 to 48 hrs under dark condition by microdilution broth assay; format: functional; method in brief: as §1

O=C(CN1C(=O)/C(=C/c2cc(Cl)ccc2O)SC1=S)Nc1ccc(Cl)cc1
MIC (Mycobacterium kansasii [1]): 250 µM (≈ 110 µg/mL)
MIC95 (Staphylococcus aureus [2]): 250 µM (≈ 110 µg/mL)
MIC (Mycobacterium kansasii [3]): 250 µM (≈ 110 µg/mL)
MIC95 [4]: > 250 µM
MIC (Mycobacterium kansasii [5]): 125 µM (≈ 54.9 µg/mL)
MIC (Mycobacterium avium [6]): 250 µM (≈ 110 µg/mL)
MIC [7]: 32 µM (≈ 14.1 µg/mL)
MIC95 (Enterococcus [8]): > 250 µM
MIC (Mycobacterium kansasii [9]): 125 µM (≈ 54.9 µg/mL)
MIC95 (Escherichia coli [10]): > 250 µM
solubility [11]: Insoluble
MIC (Mycobacterium kansasii [12]): 250 µM (≈ 110 µg/mL)
MIC95 (Staphylococcus aureus [13]): > 250 µM
MIC [14]: 16 µM (≈ 7.03 µg/mL)
MIC95 (Staphylococcus aureus [15]): > 250 µM
Activity (Lichtheimia corymbifera): inactive
MIC95 (Enterococcus [16]): > 250 µM
MIC (Mycobacterium kansasii [17]): 125 µM (≈ 54.9 µg/mL)
MIC95 (Escherichia coli [18]): > 250 µM
Activity (Pichia kudriavzevii): inactive
Activity (Klebsiella pneumoniae [19]): inactive
MIC95 (Staphylococcus aureus [20]): 125 µM (≈ 54.9 µg/mL)
Activity (Pseudomonas aeruginosa): inactive
MIC (Mycobacterium avium [21]): 250 µM (≈ 110 µg/mL)
MIC95 [22]: 250 µM (≈ 110 µg/mL)
Activity (Klebsiella pneumoniae [23]): inactive

Cc1ccc(OC(=O)CN2C(=O)CSC2=S)cc1
MIC (Mycobacterium kansasii [1]): 1000 µM (≈ 281 µg/mL)
MIC (Mycobacterium kansasii [3]): 1000 µM (≈ 281 µg/mL)
MIC (Mycobacterium kansasii [5]): 1000 µM (≈ 281 µg/mL)
MIC (Mycobacterium avium [6]): 1000 µM (≈ 281 µg/mL)
MIC [7]: 1000 µM (≈ 281 µg/mL)
MIC (Mycobacterium kansasii [9]): 1000 µM (≈ 281 µg/mL)
solubility [11]: Soluble
MIC (Mycobacterium kansasii [12]): 1000 µM (≈ 281 µg/mL)
MIC [14]: 1000 µM (≈ 281 µg/mL)
Activity (Lichtheimia corymbifera): inactive
MIC (Mycobacterium kansasii [17]): 1000 µM (≈ 281 µg/mL)
Activity (Pichia kudriavzevii): inactive
Activity (Klebsiella pneumoniae [19]): inactive
Activity (Pseudomonas aeruginosa): inactive
MIC (Mycobacterium avium [21]): 1000 µM (≈ 281 µg/mL)
Activity (Klebsiella pneumoniae [23]): inactive

O=C(CN1C(=O)/C(=C/c2ccccc2O)SC1=S)Nc1ccc(Cl)cc1
MIC (Mycobacterium kansasii [1]): 125 µM (≈ 50.6 µg/mL)
MIC (Mycobacterium kansasii [3]): 125 µM (≈ 50.6 µg/mL)
MIC (Mycobacterium kansasii [5]): 62.5 µM (≈ 25.3 µg/mL)
MIC (Mycobacterium avium [6]): 125 µM (≈ 50.6 µg/mL)
MIC [7]: 16 µM (≈ 6.48 µg/mL)
MIC (Mycobacterium kansasii [9]): 62.5 µM (≈ 25.3 µg/mL)
solubility [11]: Soluble
MIC (Mycobacterium kansasii [12]): 125 µM (≈ 50.6 µg/mL)
MIC [14]: 8 µM (≈ 3.24 µg/mL)
Activity (Lichtheimia corymbifera): inactive
MIC (Mycobacterium kansasii [17]): 32 µM (≈ 13 µg/mL)
Activity (Pichia kudriavzevii): inactive
Activity (Klebsiella pneumoniae [19]): inactive
Activity (Pseudomonas aeruginosa): inactive
MIC (Mycobacterium avium [21]): 62.5 µM (≈ 25.3 µg/mL)
Activity (Klebsiella pneumoniae [23]): inactive

O=C(CN1C(=O)CSC1=S)Nc1ccc(C(F)(F)F)cc1
MIC (Mycobacterium kansasii [1]): 1000 µM (≈ 334 µg/mL)
MIC (Mycobacterium kansasii [3]): 1000 µM (≈ 334 µg/mL)
MIC (Mycobacterium kansasii [5]): 1000 µM (≈ 334 µg/mL)
MIC (Mycobacterium avium [6]): > 1000 µM
MIC [7]: 1000 µM (≈ 334 µg/mL)
MIC (Mycobacterium kansasii [9]): 1000 µM (≈ 334 µg/mL)
solubility [11]: Soluble
MIC (Mycobacterium kansasii [12]): 1000 µM (≈ 334 µg/mL)
MIC [14]: 500 µM (≈ 167 µg/mL)
Activity (Lichtheimia corymbifera): inactive
MIC (Mycobacterium kansasii [17]): 1000 µM (≈ 334 µg/mL)
Activity (Pichia kudriavzevii): inactive
Activity (Klebsiella pneumoniae [19]): inactive
Activity (Pseudomonas aeruginosa): inactive
MIC (Mycobacterium avium [21]): > 1000 µM
Activity (Klebsiella pneumoniae [23]): inactive

Cc1ccc(NC(=O)CN2C(=O)CSC2=S)cc1
MIC (Mycobacterium kansasii [1]): 500 µM (≈ 140 µg/mL)
MIC (Mycobacterium kansasii [3]): 500 µM (≈ 140 µg/mL)
MIC (Mycobacterium kansasii [5]): 500 µM (≈ 140 µg/mL)
MIC (Mycobacterium avium [6]): > 1000 µM
MIC [7]: 500 µM (≈ 140 µg/mL)
MIC (Mycobacterium kansasii [9]): 500 µM (≈ 140 µg/mL)
solubility [11]: Soluble
MIC (Mycobacterium kansasii [12]): 500 µM (≈ 140 µg/mL)
MIC [14]: 500 µM (≈ 140 µg/mL)
Activity (Lichtheimia corymbifera): inactive
MIC (Mycobacterium kansasii [17]): 250 µM (≈ 70.1 µg/mL)
Activity (Pichia kudriavzevii): inactive
Activity (Klebsiella pneumoniae [19]): inactive
Activity (Pseudomonas aeruginosa): inactive
MIC (Mycobacterium avium [21]): 1000 µM (≈ 280 µg/mL)
Activity (Klebsiella pneumoniae [23]): inactive

O=C(O)CN1C(=O)CSC1=S [RHODANINE-3-ACETIC ACID]
MIC (Mycobacterium kansasii [1]): 1000 µM (≈ 191 µg/mL)
MIC (Mycobacterium kansasii [3]): 1000 µM (≈ 191 µg/mL)
MIC (Mycobacterium kansasii [5]): 1000 µM (≈ 191 µg/mL)
MIC (Mycobacterium avium [6]): 1000 µM (≈ 191 µg/mL)
MIC [7]: 1000 µM (≈ 191 µg/mL)
MIC (Mycobacterium kansasii [9]): 1000 µM (≈ 191 µg/mL)
MIC (Mycobacterium kansasii [12]): 1000 µM (≈ 191 µg/mL)
MIC [14]: 1000 µM (≈ 191 µg/mL)
MIC (Mycobacterium kansasii [17]): 1000 µM (≈ 191 µg/mL)
MIC (Mycobacterium avium [21]): 1000 µM (≈ 191 µg/mL)
